The whole screen tested about 360,000 compounds, of which about 1,700 (0.47%) were called active. This is one part of a sample in which actives are shown more often than they occur. Unmarked numbers belong to inactive results.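 The calls were made as follows: active = inhibition above its plate's cutoff, the mean of tested wells on that plate plus 3 SD (cut at about 29% in these data); inactive = the rest.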
biological target: Melanocortin receptor 4 (Homo sapiens) (UniProt P32245); assay: MC4R antagonists of cAMP signaling, primary screen, cell-based, TR-FRET, antagonist arm of biased-ligand search (AID 540295); conditions: MC4R-expressing cells, MTII-stimulated cAMP, LANCE TR-FRET; at 6.5 µM; active compounds read high;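 also: 0% = Melanotan II alone and 100% = Melanotan II plus saturating MCL0020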
Sequence (P32245 whole entry, looked up): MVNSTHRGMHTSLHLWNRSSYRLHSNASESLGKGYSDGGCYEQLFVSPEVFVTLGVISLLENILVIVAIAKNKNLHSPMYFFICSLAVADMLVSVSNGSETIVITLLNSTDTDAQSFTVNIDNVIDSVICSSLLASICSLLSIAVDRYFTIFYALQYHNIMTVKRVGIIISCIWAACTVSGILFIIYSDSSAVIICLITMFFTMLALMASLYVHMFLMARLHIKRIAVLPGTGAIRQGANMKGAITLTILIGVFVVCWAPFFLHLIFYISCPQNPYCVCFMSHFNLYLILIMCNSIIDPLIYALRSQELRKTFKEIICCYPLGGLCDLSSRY
How it was run: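 System: U2OS cells stably expressing human melanocortin 4 receptor (MC4R). Reagent: Melanotan II challenge after compound preincubation. Doses: 6.5 µM. Times: 30-min compound, 1-h challenge, 1-h detection, room temperature. Measured by: TR-FRET with Eu-cAMP and labeled anti-cAMP, 671 nm. Replicates: singlicate.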

Compound | inhibition
O=C(CCc1nnc(Cc2ccc3c(c2)OCO3)o1)NCCc1ccccc1Cl | 2.77%
Cn1c(=O)[nH]c(=O)c2c1nc(CN1CCN(c3ccccc3F)CC1)n2CCc1ccccc1 | 4.45%
CCOC(=O)c1c(-c2ccccc2)oc2cc(Br)c(O)c(C=O)c12 | 93% (active)
Cc1ccc(C)c(N2CCN(C(=O)CCc3nc(-c4cccc(C(F)(F)F)c4)no3)CC2)c1 | -2.59%
O=C(Nc1ccc(S(=O)(=O)Nc2nccs2)cc1)c1cccc(S(=O)(=O)N2CCOCC2)c1 | 13.1%
Cc1ccc(CSc2nnc(-c3cnccn3)n2C)cc1 | 29.1% (active)
COc1ccc(-n2nc(C(=O)Nc3cc(OC)c(OC)c(OC)c3)c3ccccc3c2=O)c(OC)c1 | 31.6% (active)
COc1ccc(CCNC(=O)CCCCCNC(=O)N2CCn3c2nc2ccccc23)cc1OC | 2.13%
CCO[C@H]1OC(C(=O)Nc2ccccc2)=C[C@@H](C2CC2)[C@@H]1CCCO | 8.5%
Cc1nnc(N/N=C/c2ccccn2)[nH]c1=O | -1.07%
CSc1ccc(C#N)cc1NC(=O)c1ccc(Cl)cc1 | 2.18%
Cc1c(CCC(=O)O)c(=O)oc2c(C)c(OCc3ccccc3Cl)ccc12 | 17.1%
C=C(C)Cn1c(N2CCCC2)nc2c1c(=O)[nH]c(=O)n2C | -7.2%
O=C(NCCc1c[nH]c2ccccc12)c1cc2ccccc2oc1=O | -0.76%
Cc1csc(/N=C/N(C)C)c1C#N | 1.05%
COc1cc([N+](=O)[O-])ccc1NC(=O)COC(=O)CCOc1ccc(C)cc1 | 7.73%
Cn1ccc(=NC=C(C#N)C#N)c2ccccc21 | 27.8%
CC(=O)c1cccc(NC(=O)C2CCCN(S(=O)(=O)c3cccc4nonc34)C2)c1 (centres undefined) | 0.67%
O=C(Cc1ccccc1)Nc1c(C(=O)N2CCCCCC2)cnn1-c1ccccc1 | 1.13%
S=C(Cc1ccc(Cl)cc1)N1CCOCC1 | 2.15%
COC(=O)c1sc(NC(=O)COC(=O)C2CCC2)c(C(=O)OC)c1C | 3.01%
Cc1ccc(C)c(S(=O)(=O)N2CCCOC2CNC(=O)C(=O)NC2CCCCC2)c1 (centres undefined) | 4.1%
Cc1ccc(-c2nnc(CN3CCN(C)CC3)o2)cc1 | 30.6% (active)

Compound | inhibition
COc1cccc(NC(=O)Cn2c3ccccc3c3nc4n(c(=O)c32)CCS4)c1 | 19.8%
CN(C)/C(CN1CCCCC1)=C1\N=C(c2ccccc2)OC1=O | 7.27%
CC(Sc1ccc(S(=O)(=O)N2CCN(C)CC2)cn1)C(=O)NC1CCCC(C)C1C (centres undefined) | -2.08%
CN(C)c1ccc(C2Nc3ccccc3C(=O)N2NS(=O)(=O)c2ccccc2)cc1 (centres undefined) | -6.61%
Cc1ccnc(NC(=O)c2ccc(Cl)c([N+](=O)[O-])c2)c1 | 23.3%
NC(=O)COc1ccc(C23CC4CC(CC(C4)C2)C3)cc1 | -2.25%
COc1ccc(S(=O)(=O)N2CCOC2CNC(=O)C(=O)NCc2ccc(F)cc2)cc1 (centres undefined) | 5.37%
Cc1cc(C(=O)N2CCN(c3ccccn3)CC2)c(C)o1 | -0.72%
CCN(CC(=O)NCCCN1CCOCC1)S(=O)(=O)c1cc(Cl)ccc1Cl | 30.2% (active)
N#Cc1c(-c2cccs2)nc(SCC(=O)c2ccc(Br)cc2)[nH]c1=O | 39.6% (active)
Cc1c(Cl)cccc1NC(=O)[C@@]1(CC(=O)O)CC(/C=C/c2ccccc2)=NO1 | 38.9% (active)
CCc1c(C)[nH]c(=S)c(C#N)c1C | 14.3%
CCN1CCN(C(=O)CN(C)S(=O)(=O)c2ccc(OC)cc2)CC1 | 9.54%
Cc1cc(C)cc(Oc2c(C(F)(F)F)oc3cc(OCC(=O)O)ccc3c2=O)c1 | -2.27%
O=C(Nc1ccccc1Cl)/C(Cl)=C(\Cl)S(=O)c1ccccc1 (centres undefined) | 34.9% (active)
CCN(C(=O)CSc1ncnc2sccc12)c1c(N)n(Cc2ccccc2)c(=O)[nH]c1=O | -1.83%
Cc1cc(-n2cnc(-c3cn(C)nc3C)n2)no1 | 3.28%
O=C(CN1CCCSc2ccccc21)N1CCN(S(=O)(=O)c2cccc(F)c2)CC1 | 5.01%
C=Cn1c(C(=O)O)ccc1-c1ccc(OC)cc1 | 28.8% (active)
CCOc1ccc(-c2nc(N)ncc2-c2ccccc2OC)c(O)c1 | -2.31%
Brc1ccc(CN2CC[C@H]3C=CCc4cccc(c43)C2)cc1 | 11.3%
CC(C)(C)C1CCC(OC(=O)CCC(=O)Nc2ccccc2)CC1 (centres undefined) | 2.76%
O=C(N/N=C\C1CC=CCC1)c1ccc(Br)o1 (centres undefined) | 6.38%

Compound | inhibition
CCCCOC(=O)CNc1nnc(SCC(=O)OCC)[nH]c1=O | 60.6% (active)
O=C(NC1=CC(=O)c2ccccc2C1=O)c1ccccc1 | 34.6% (active)
Cc1ccc(S(=O)(=O)N(C)CC(=O)OCC(=O)Nc2ccccc2)cc1 | 34.1% (active)
O=C(NCc1ccccc1)C1=C[C@@H](C2CCCCC2)C[C@@H](OCc2ccc(CO)cc2)O1 | 4.66%
CCOc1ccc(OCC(=O)Nc2c3c(nn2C(C)(C)C)CS(=O)(=O)C3)cc1 | 1.77%
COc1ccc(CCNC(=O)c2c(C)nn(-c3ccccc3)c2Cl)cc1 | 13.4%
O=C(OCC(=O)N1CCCC1)c1ccc(Cl)nc1 | -3.4%
Cc1coc2cc3oc(=O)c(CCC(=O)O)c(C)c3cc12 | 4.19%
C#Cc1cc(N2CCN(C(=O)c3ccoc3)CC2)n2nc(-c3cccc(Cl)c3)cc2n1 | 32.1% (active)
CCCCCOc1ccc(/C=C/C(=O)NCCc2nc3ccccc3[nH]2)cc1OC | 6.2%
Cc1cccc(OCC(O)Cn2c(N3CCCCC3)nc3c2c(=O)[nH]c(=O)n3C)c1 (centres undefined) | 32.4% (active)
CCN(CC)C(=O)C1CCCN(Cc2cccc(Cl)c2)C1 (centres undefined) | -1.5%
O=C(NCC1CCCO1)c1ccc(S(=O)(=O)Nc2ccc(F)cc2)cc1 (centres undefined) | 1.8%
COC(=O)c1cc(NC(=O)c2cc(C(C)(C)C)nn2Cc2cccc(C)c2)ccc1N1CCOCC1 | 4.17%
O=C(O[C@@H]1[C@H](Cc2ccccc2)NS(=O)(=O)[C@H]2C[C@@H]3C=C[C@]12O3)c1ccccc1Br | 12%
CC1C(C)N(C(=O)CCl)c2ccccc2N1C(=O)CCl (centres undefined) | -4%
O=C(O)c1n[nH]nc1-c1ccccc1 | 3.02%
Cc1ccc(SC(C)C(=O)NCc2ccc(F)cc2)cc1 (centres undefined) | -3.51%
CC1(C(=O)N/N=C/c2cc3c(cc2Br)OCO3)CC1(Br)Br (centres undefined) | 19.5%
Cc1nc(N2CCN(c3ccccn3)CC2)c2c(C)c(C(=O)Nc3ccc(F)c(Cl)c3)sc2n1 | 5.05%
CCCCC1N2CC3([N+](=O)[O-])CN1CC([N+](=O)[O-])(C2)C3(C)C (centres undefined) | 1.22%
CCOCc1nnc(NC(=O)CCS(=O)(=O)Cc2ccccc2)s1 | 4.21%
CC(NS(=O)(=O)c1ccc(Br)cc1)C(=O)NCC1CCCO1 (centres undefined) | 40.5% (active)

Compound | inhibition
CCCS(=O)(=O)NC(=O)C1(C)CCCN(C(=O)c2cc(C)on2)C1 (centres undefined) | 10.6%
CCOC(=O)c1c(C)oc2cc(Sc3ccccc3)c(O)c(O)c12 | 6.42%
COc1cc(C(=O)NCc2ccc(-n3cccc3)cc2)cc(OC)c1OC | 5.76%
O=C(N/N=C\c1ccc(-c2ccc(Cl)c(Cl)c2)o1)C(=O)N1CCCC1 | 4.11%
CCCOc1ccc(F)cc1-c1cc(C(=O)Nc2ccc(F)c(Cl)c2)[nH]n1 | 3.21%
CSc1ncnc2c1ncn2CCCNCC(C)c1ccccc1 (centres undefined) | 0.11%
CCCc1cc(=O)[nH]c(SCC(=O)Nc2ccc(C(=O)Nc3ccccc3OC)cc2)n1 | 10.3%
O=C1CCC(=O)N(c2ccccc2)N1 | 22.5%
CCOc1ccccc1Oc1cn[nH]c1-c1ccc(OC)cc1O | 2.19%
Cc1ccc(N(C(=O)c2snc(C(N)=O)c2N)C(C(=O)NCC2CCCO2)c2c[nH]c3ccccc23)cc1 (centres undefined) | 21.4%
CCCC(NC(=O)c1ccccc1)c1nc2ccccc2n1Cc1ccc(C(=O)OC)o1 (centres undefined) | -3.45%
Cc1ccc(C)c(NC(=O)CN(C)C(=O)COc2ccc3ccccc3c2)c1 | 2.76%
O=C(CN1CCc2ccccc21)NC(c1ccccc1)c1ccccc1 | 1.1%
O=C1NC[C@@H](c2ccccc2)OC(=O)[C@H](Cc2ccc(F)cc2)CC/C=C/C[C@H]1CC(=O)N(CCO)Cc1ccccc1 | 7.53%
CCn1c2ccccc2c2cc(NC(=O)C/C(C)=N/NC(=O)c3ccccc3N)ccc21 | 28.8% (active)
CCCCOc1ccc(C(=O)N/C(=C/C=C/c2ccccc2)C(=O)N2CCOCC2)cc1 | 3.43%
COc1ccc(CCNC(=O)CN2C(=O)COc3ccc(S(=O)(=O)N4CCCC4)cc32)cc1OC | 3.63%
COC(=O)[C@@H](Cc1ccccc1)NC(=O)NCCc1ccccc1 | 23.7%
Cc1ccc(SC(CC(=O)c2ccc(C(C)(C)C)cc2)C(=O)O)cc1 (centres undefined) | 31.2% (active)
CC[C@@H]1Cc2cc(O)ccc2C2=C1c1ccc(O)cc1C[C@H]2CC | 10.4%

Reference: PubChem BioAssay AID540295 (The Scripps Research Institute Molecular Screening Center, 2011)
